Results published in ChEMBL document CHEMBL1140317, “Novel alpha-amino-3-hydroxy-5-methyl-4-isoxazole propionate (AMPA) receptor antagonists of 2,3-benzodiazepine type: chemical synthesis, in vitro characterization, and in vivo prevention of acute neurodegeneration” (J Med Chem, 2005).

Key:
[1] = biological target: Glutamate receptor ionotropic, AMPA (Rattus norvegicus, UniProt P19490+P19491+P19492+P19493); experiment: In vitro inhibition of AMPA receptor mediated currents in primary cultured rat fetal hippocampal neurons; assay type: tissue-based, Hippocampus
Outline: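 Whole-cell patch clamp at −60 mV on hippocampal neurons from E19 Wistar rat fetuses, cultured 6–14 days (cytosine-arabinoside from day 6). Inward currents were evoked by bath-perfused kainate in pH 7.4 HEPES medium with CsCl pipet solution. Antagonist was bath-applied after 90 s preincubation in 0.3% DMSO final. Currents were normalized to the no-antagonist value, 5–6 cells per point, and the logistic fit gave IC50.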

[2] = test system: Rattus norvegicus; experiment: Effect on total cerebral infarct volume measured 24 hour after permanent MCA occlusion in rat at a dose of 3 mg/kg (n=6); assay type: functional
Outline: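 Male Fischer-344 rats underwent permanent MCA occlusion and received a single ip dose in physiological saline (0.9% NaCl) immediately after occlusion. Rectal temperature was held at 37 ± 0.5 °C during surgery. At 24 h, under Nembutal, brains were TTC-stained and infarct areas measured, with volume by Cavalieri principle. Mean ± SD; ANOVA with Dunnett's test versus vehicle.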

[3] = test system: Mus musculus; experiment: Effect on brain lesion measured 24 hr after permanent MCA occlusion in mice upon four i.p. doses of 30 mg/kg (n=8); assay type: functional; conditions: route intraperitoneal
Outline: (§1)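 Male NMRI mice (23–30 g) under Avertin anesthesia (240 mg/kg ip), rectal temperature held at 37 ± 0.5 °C during surgery, underwent permanent MCA occlusion. Four ip injections in 10% cremophor EL were given 1 h before and 0, 1 and 2 h after occlusion. At 24 h, infarct volume was measured by TTC staining (Cavalieri principle). Results are mean ± SD versus vehicle, ANOVA with Dunnett test.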

[4] = test system: Mus musculus; experiment: Effect on brain lesion measured 24 hour after permanent MCA occlusion in mice upon four i.p. doses of 10 mg/kg (n=9); assay type: functional; conditions: route intraperitoneal; outline: as §1
[5] = test system: Mus musculus; experiment: Effect on brain lesion measured 24 hour after permanent MCA occlusion in mice upon three i.p. doses of 30 mg/kg (n=12); assay type: functional; conditions: route intraperitoneal
Outline: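 Reference paradigm in male NMRI mice with permanent MCA occlusion, anesthetized with Avertin (240 mg/kg ip). Three ip injections of 30 mg/kg in physiological saline at 60, 70 and 85 min after occlusion (table footnote says 80 min). Infarct volume was measured at 24 h by TTC staining and Cavalieri calculation. Results are mean ± SD versus saline vehicle, ANOVA/Dunnett.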

[6] = test system: Mus musculus; experiment: Effect on brain lesion measured 24 hour after permanent MCA occlusion in mice upon four i.p. doses of 10 mg/kg (n=10); assay type: functional; conditions: route intraperitoneal; outline: as §1
[7] = test system: Rattus norvegicus; experiment: Effect on total cerebral infarct volume measured 24 hour after permanent MCA occlusion in rat upon four i.p. doses of 3 mg/kg (n=12); assay type: functional; conditions: route intraperitoneal
Outline: (§2)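 Male Fischer-344 rats with permanent MCA occlusion received four ip injections in 10% cremophor EL at 1, 2, 3 and 4 h after occlusion. Total infarct volume (cortex and striatum) was measured 24 h after occlusion by TTC staining with Cavalieri volume calculation. Results are mean ± SD versus vehicle group, ANOVA followed by Dunnett test.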

[8] = test system: Rattus norvegicus; experiment: Effect on total cerebral infarct volume measured 24 hour after permanent MCA occlusion in rat upon four i.p. doses of 10 mg/kg (n=15); assay type: functional; conditions: route intraperitoneal; outline: as §2
[9] = test system: Rattus norvegicus; experiment: Effect on total cerebral infarct volume measured 24 hour after permanent MCA occlusion in rat upon four i.p. doses of 30 mg/kg (n=10); assay type: functional; conditions: route intraperitoneal; outline: as §2
[10] = Volume of distribution was measured; assay type: ADME, organism-based; conditions: in vivo; read-out: Volume of distribution
Outline: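 Rats were given 2.5 mg/kg iv. Plasma was sampled at nine time points from 5 min to 7 h, precipitated with acetonitrile (1:5) and quantified by LC/MS/MS against matrix calibration curves with an internal standard, C18 column, water/acetonitrile with 0.1% acetic acid gradient. Volume of distribution was calculated from the concentration–time data.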

[11] = test system: Rattus norvegicus; experiment: Half life was measured after iv injection in rats; conditions: in vivo
[12] = test system: Rattus norvegicus; experiment: Plasma clearance was measured after iv injection in rats

`Cc1nc2n(c1C)N=C(c1ccc(F)cc1)c1cc3c(cc1C2)OCO3` showed an IC50 [1] of 10 µM.
For `Cc1nc2n(c1C)N=C(c1ccc(Cl)cc1)c1cc3c(cc1C2)OCO3`, the IC50 [1] was 10 µM.
In the case of `Clc1nc2n(c1Cl)N=C(c1ccccc1)c1cc3c(cc1C2)OCO3`, the IC50 [1] is reported as > 10 µM.
`C[C@]12N[C@H](Cc3ccccc31)c1ccccc12` [DIZOCILPINE] showed a Total infarct volume [2] of 118 mm.
Work on `Cc1c(CO)nc2n1N=C(c1ccccc1)c1cc3c(cc1C2)OCO3` yielded a Brain lesion [3] of 23 mm³, a Brain lesion [4] of 20.6 mm³ and an IC50 [1] of 4.6 µM.
For `NS(=O)(=O)c1cccc2c1c([N+](=O)[O-])cc1nc(O)c(O)nc12` [NBQX], the Brain lesion [5] was 18.4 mm³.
In the case of `CC1=NN=C(c2ccc(N)cc2)c2cc3c(cc2C1)OCO3` [GYKI-52466], the IC50 [1] is reported as 9 µM.
With `c1ccc(C2=Nn3ccnc3Cc3cc4c(cc32)OCO4)cc1` the IC50 [1] was 6.5 µM.
For `Brc1nc2n(c1Br)N=C(c1ccccc1)c1cc3c(cc1C2)OCO3`, the IC50 [1] was > 10 µM.
With `Cc1nc2n(c1C)N=C(c1ccccc1)c1cc3c(cc1C2)OCO3` the Brain lesion [6] was 17.1 mm³, the Total infarct volume [7] was 138 mm³ and the Total infarct volume [8] was 142 mm³. It also gave a Total infarct volume [9] of 132 mm³, an IC50 [1] of 3.4 µM and a Vd [10] of 2.7 L/kg. The half-life [11] was 72 min and the clearance [12] was 54 mL/min/kg.
